We go through three compounds from ChEMBL document CHEMBL1149634, “1-Acylthiosemicarbazides, 1,2,4-triazole-5(4H)-thiones, 1,3,4-thiadiazoles and hydrazones containing 5-methyl-2-benzoxazolinones: synthesis, analgesic-anti-inflammatory and antimicrobial activities” (2007).

Converted amounts (≈) assume the structure as drawn.

Test [1] has as its system Mus musculus. Put plainly: Antiinflammatory activity against carrageenan-induced hind paw oedema in mouse assessed as swelling thickness at 50 mg/kg, po after 180 mins. It is filed as functional. In a few lines:
(§1)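 Fasted mice (n = 5–6) were dosed orally with the sample in 0.5% CMC/water. One hour later, carrageenan (0.5 mg/25 µl in 154 mM saline) was injected subplantar into the right hind paw. The right-minus-left footpad thickness difference was measured with dial gauge callipers every 90 min over 6 h. Inhibition % is calculated versus vehicle control; mean ± SEM, Student's t test.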
(In the carrageenan paw model, swelling and tenderness develop within hours.)

Another test has as its system Escherichia coli. Put plainly: Antibacterial activity against Escherichia coli ATCC 25922 after 24 hrs by broth microdilution test. It is filed as functional. The conditions noted are these: ATCC 25922, 24 h. In a few lines:
(§2)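 NCCLS broth microdilution in Mueller-Hinton broth with an inoculum of 5 × 10^5 cfu/mL. Compounds were dissolved in DMSO, diluted in sterile water, and tested as twofold dilutions from 512 to 0.5 µg/mL. Plates were incubated at 35 °C for 24 h. MIC is the lowest concentration preventing visible growth.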
(Broth dilution looks for growth in wells or tubes with falling amounts of substance.)

Test [2] has as its system Mus musculus. As to the kind of experiment: Antiinflammatory activity against carrageenan-induced hind paw oedema in mouse assessed as swelling thickness at 50 mg/kg, po after 270 mins. It is filed as functional. An outline of the steps: as §1
The subject of test [3] is Mus musculus. As to the kind of experiment: Analgesic activity in mouse assessed as inhibition of acetic acid induced-abdominal writhing at 100 mg/kg, ip by Koster test. Conditions: Abdomen, route intraperitoneal. The class given is functional. For orientation: Writhing tests count abdominal constrictions after an irritant is injected.
The next test concerns Enterococcus faecalis. As to the kind of experiment: Antibacterial activity against Enterococcus faecalis ATCC 29212 after 24 hrs by broth microdilution test. It is filed as functional. Conditions: ATCC 29212, 24 h. An outline of the steps:
as §2

Test [4] has as its system Mus musculus. As to the kind of experiment: Antiinflammatory activity against carrageenan-induced hind paw oedema in mouse assessed as inhibition of swelling thickness at 100 mg/kg, po after 180 mins. The class given is functional. The conditions noted are these: 3 h. An outline of the steps: as §1
In another test the test system is Pseudomonas aeruginosa. As to the kind of experiment: Antibacterial activity against Pseudomonas aeruginosa ATCC 27853 after 24 hrs by broth microdilution test. It is filed as functional. The conditions noted are these: ATCC 27853, 24 h. An outline of the steps: as §2
Test [5] concerns Mus musculus. Put plainly: Antiinflammatory activity against carrageenan-induced hind paw oedema in mouse assessed as swelling thickness at 200 mg/kg, po after 360 mins. It is filed as functional. In a few lines: as §1
In test [6] the test system is Mus musculus. As to the kind of experiment: Antiinflammatory activity against carrageenan-induced hind paw oedema in mouse assessed as inhibition of swelling thickness at 200 mg/kg, po after 90 mins. Conditions: 1.5 h. It is filed as functional. An outline of the steps: as §1
The subject of another test is Candida albicans. As to the kind of experiment: Antifungal activity against Candida albicans ATCC 90028 after 48 hrs by broth microdilution test. Conditions: ATCC 90028, 48 h. It is filed as functional. An outline of the steps: (§3)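 Yeasts tested by NCCLS M27-A broth microdilution in RPMI 1640 (with L-glutamine, without sodium bicarbonate) with an inoculum of 0.5–2.5 × 10^3 cfu/mL. Compounds were prepared from DMSO solution diluted in water as twofold dilutions from 512 to 0.5 µg/mL. Plates were incubated at 35 °C for 48 h. MIC is the lowest concentration giving no visible growth.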

The subject of test [7] is Mus musculus. Put plainly: Analgesic activity in mouse assessed as inhibition of hind paw lick at 100 mg/kg, ip by hot plate test. Conditions: route intraperitoneal. It is filed as functional.
The subject of test [8] is Mus musculus. As to the kind of experiment: Antiinflammatory activity against carrageenan-induced hind paw oedema in mouse assessed as inhibition of swelling thickness at 100 mg/kg, po after 360 mins. The class given is functional. Conditions: 6 h. An outline of the steps: as §1
Test [9] relates to Mus musculus. As to the kind of experiment: Antiinflammatory activity against carrageenan-induced hind paw oedema in mouse assessed as swelling thickness at 200 mg/kg, po after 270 mins. The class given is functional. An outline of the steps: as §1
The subject of test [10] is Mus musculus. As to the kind of experiment: Antiinflammatory activity against carrageenan-induced hind paw oedema in mouse assessed as swelling thickness at 50 mg/kg, po after 360 mins. It is filed as functional. An outline of the steps: as §1
Another test relates to Staphylococcus aureus. Put plainly: Antibacterial activity against Staphylococcus aureus ATCC 29213 after 24 hrs by broth microdilution test. The class given is functional. The conditions noted are these: ATCC 29213, 24 h. An outline of the steps: as §2
The test system of test [11] is Mus musculus. Put plainly: Antiinflammatory activity against carrageenan-induced hind paw oedema in mouse assessed as swelling thickness at 100 mg/kg, po after 270 mins. It is filed as functional. In a few lines: as §1
The test system of test [12] is Mus musculus. As to the kind of experiment: Antiinflammatory activity against carrageenan-induced hind paw oedema in mouse assessed as inhibition of swelling thickness at 100 mg/kg, po after 90 mins. It is filed as functional. The conditions noted are these: 1.5 h. An outline of the steps: as §1
In test [13] the test system is Mus musculus. As to the kind of experiment: Antiinflammatory activity against carrageenan-induced hind paw oedema in mouse assessed as swelling thickness at 50 mg/kg, po after 90 mins. It is filed as functional. An outline of the steps: as §1
A further test concerns Pichia kudriavzevii. As to the kind of experiment: Antifungal activity against Candida krusei ATCC 6258 after 48 hrs by broth microdilution test. Conditions: ATCC 6258, 48 h. The class given is functional. In a few lines:
as §3

Test [14] concerns Mus musculus. Put plainly: Antiinflammatory activity against carrageenan-induced hind paw oedema in mouse assessed as inhibition of swelling thickness at 200 mg/kg, po after 180 mins. The class given is functional. The conditions noted are these: 3 h. An outline of the steps:
as §1

Another test has as its system Candida parapsilosis. Put plainly: Antifungal activity against Candida parapsilosis ATCC 22019 after 48 hrs by broth microdilution test. It is filed as functional. The conditions noted are these: Lodderomyces parapsilosis, ATCC 22019, 48 h. An outline of the steps: as §3
The species entered for test [15] is Mus musculus. As to the kind of experiment: animal or person. Conditions: po, 1.5 h, read-out: Inhibition.
Test [16] has as its system Mus musculus. Put plainly: Antiinflammatory activity against carrageenan-induced hind paw oedema in mouse assessed as inhibition of swelling thickness at 10 mg/kg, po after 270 mins. It is filed as functional. Conditions: 4.5 h. In a few lines: as §1
Test [17] concerns Mus musculus. As to the kind of experiment: Antiinflammatory activity against carrageenan-induced hind paw oedema in mouse assessed as inhibition of swelling thickness at 10 mg/kg, po after 360 mins. The class given is functional. Conditions: 6 h. In a few lines:
as §1

Test [18] concerns Mus musculus. As to the kind of experiment: Antiinflammatory activity against carrageenan-induced hind paw oedema in mouse assessed as inhibition of swelling thickness at 10 mg/kg, po after 180 mins. It is filed as functional. Conditions: 3 h. In a few lines:
as §1

For test [19], the species on record is Mus musculus. Put plainly: animal or person. Conditions: ip, read-out: Inhibition.

For orientation: MIC means the smallest concentration in the dilution series that meets the test's criterion for growth inhibition. A lower MIC goes with inhibition by little substance. Consider `Cc1ccc(/C=N/NC(=O)Cn2c(=O)oc3ccc(C)cc32)cc1`, for which the Activity in the test on Mus musculus [1] worked out at 86.8%; in the test on Mus musculus [2] it was 103.8%; in the test with Mus musculus [5], 83.6%; in the test on Mus musculus [9], 89.1%; with Mus musculus [10], 98%; with Mus musculus [11] it was 92%. Further, in the test on Mus musculus [13], the Activity amounted to 73.8%. Besides, the MIC in the test with Escherichia coli is 128 µg/mL (≈ 396 µM); in the test on Enterococcus faecalis, 256 µg/mL (≈ 792 µM); against Pseudomonas aeruginosa, 256 µg/mL (≈ 792 µM); with Candida albicans it was 128 µg/mL (≈ 396 µM); against Staphylococcus aureus, 512 µg/mL (≈ 1580 µM); with Pichia kudriavzevii, 128 µg/mL (≈ 396 µM). For the same compound, the MIC against Candida parapsilosis was 128 µg/mL (≈ 396 µM). For the same compound, the inhibition in vivo at 100 mg/kg in the test on Mus musculus [3] is 77.8%; in the test on Mus musculus [4] it was 9.4%; in the test with Mus musculus [7] it was 52.9%; with Mus musculus [8] it was 12.6%; in the test with Mus musculus [12] it was 69.7%. Moreover, the values for the inhibition in vivo at 200 mg/kg with Mus musculus [6] and in the test on Mus musculus [14] were 17.1% and 33.3%, respectively.
On to `COc1ccc2c(c1)c(CC(=O)O)c(C)n2C(=O)c1ccc(Cl)cc1` [INDOMETHACIN], for which the inhibition in vivo at 10 mg/kg in the test listed under Mus musculus [15] worked out at 42%; in the test with Mus musculus [16] it was 46.3%; with Mus musculus [17], 41.6%; in the test with Mus musculus [18] it was 43%.
Turning to `CN1CC[C@]23c4c5ccc(O)c4O[C@H]2[C@@H](O)C=C[C@H]3[C@H]1C5` [MORPHINE], in the test filed under Mus musculus [19], the inhibition in vivo at 10 mg/kg turned out to be 50.7%.
